Here are results for four molecules from publication PMC9371903 (Nucleic Acids Research, 2022).

The target of assay [1] is ΔN-SUMO1 (residues 17–97 of human SUMO1) (Homo sapiens, UniProt P63165, C52A). Kind of assay: ITC binding to ΔN-SUMO1. Conditions: ΔN-SUMO1, 20 mM Tris–HCl pH 7.4, 25°C.
The target in assay [2] is SUMO1 (residues 2–97 of human SUMO1 with a C52A substitution) (Homo sapiens, UniProt P63165, C52A). The experiment in a line: ITC binding to SUMO1.
The subject of assay [3] is PML-NBs in IMR90 normal human fibroblasts (control vector or activated RAS). The experiment in a line: PML-NB formation by anti-PML immunofluorescence. In kind it is cell-based. The following applies: 24h treatment, 5 μM pyrithione. The gist of the method: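 IMR90 fibroblasts in pyruvate-free DMEM with 10% FBS and 1% penicillin/streptomycin, transduced with retroviral pBABE control or pBABE-RAS-V12. On day 6, plated on coverslips and treated next day for 24 h with vehicle, 5 μM pyrithione or 1 μM TPEN. Cells fixed in 4% PFA, permeabilised with 0.4% Triton X-100 and 0.1 M glycine, then blocked in 3% BSA. Anti-PML (1/250, overnight, 4°C), Alexa 568 secondary, DAPI. PML-NBs per cell and PML-NBs >1 μm counted.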

For assay [4], the target named is SUMO2 (residues 2-93 of human SUMO2 with a C48A substitution) (human, UniProt P61956 2-93, C48A). Kind of assay: ITC. In general terms: In ITC the heat of successive injections is recorded.
SUMO2 (residues 2-93 of human SUMO2 with a C48A substitution), sequence (P61956 2-93 C48A): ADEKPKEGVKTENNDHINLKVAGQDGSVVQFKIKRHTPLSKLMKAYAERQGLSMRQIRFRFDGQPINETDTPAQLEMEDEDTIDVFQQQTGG
In assay [5] the target is ΔN-SUMO2 (residues 14-93) (human, UniProt P61956 14-93, C48A). Kind of assay: ITC.
ΔN-SUMO2 (residues 14-93), sequence (P61956 14-93 C48A): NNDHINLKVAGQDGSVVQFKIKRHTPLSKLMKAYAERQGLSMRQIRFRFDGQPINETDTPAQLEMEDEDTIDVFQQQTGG
For assay [6], the target named is UBC9 (residues 2-158 of human UBC9) (human, UniProt P63279 2-158). Kind of assay: ITC.
UBC9 (residues 2-158 of human UBC9), sequence (P63279 2-158): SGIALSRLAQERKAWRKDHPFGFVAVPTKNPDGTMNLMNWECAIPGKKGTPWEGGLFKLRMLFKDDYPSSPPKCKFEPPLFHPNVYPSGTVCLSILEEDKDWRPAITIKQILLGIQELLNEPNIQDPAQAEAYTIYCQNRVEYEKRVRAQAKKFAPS

For orientation: Kd means the equilibrium constant for the complex coming apart. High values mean a looser complex, low ones a tighter complex. Consider “UBC9: residues 2–158 of human UBC9; E2 SUMO conjugating enzyme”, for which the Kd in assay [1] came to 73 ± 15 nM; in assay [2] (ITC, SUMO1, 20 mM Tris–HCl pH 7.4, 25°C) it was 29 ± 11 nM. The “fold stronger binding to SUMO1 in comparison to ΔN-SUMO1” value in assay [2] (ratio of ITC KD values, 20 mM Tris–HCl pH 7.4) is recorded as “roughly 2.5 fold”.

As for `[O-][n+]1ccccc1S` [pyrithione], the “formation of PML-NBs” value in assay [3] (Ras-expressing (senescent) IMR90 cells) is reported as “induces significantly the formation of PML-NBs”; in assay [3] (vector-control IMR90 cells), “only a marginal increase”.

Regarding YKTSVATQADPEEIIVLDDDD [Daxx-SIM-2SD (Daxx-SIM with S/D substitutions at positions 737 and 739)], the Kd in assay [4] was 1000 ± 100 nM; in assay [5], 510 ± 110 nM.

B1: ΔN-SUMO1 (residues 17-97 of human SUMO1) (domain or fragment, UniProt P63165 17-97, looked up)
chain: KEGEYIKLKVIGQDSSEIHFKVKMTTHLKKLKESYAQRQGVPMNSLRFLFEGQRIADNHTPKELGMEEEDVIEVYQEQTGG
Regarding B1, the dissociation constant Kd in assay [6] amounted to 73 ± 15 nM.
